Experiments:
[1] = Growth inhibition of human RXF393 cells assessed as cell growth at 10^-4 M incubated for 48 hrs by sulforhodamine B assay; assay type: functional; conditions: RXF 393, 48 h, read-out: Activity
SK-MEL-2 = experiment: Growth inhibition of human SK-MEL-2 cells incubated for 48 hrs by sulforhodamine B assay; assay type: functional; conditions: SK-MEL-2, 48 h
Outline: (§1)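 Cells were plated at 5,000–40,000 per well according to doubling time and preincubated 24 h at 37 °C in 5% CO2; time-zero plates were then TCA-fixed. Five concentrations (10-fold or ½-log dilutions, DMSO stock) were incubated 48 h. Cells were TCA-fixed, stained with 0.4% SRB and read at 515 nm. GI50 was taken where [(Ti−Tz)/(C−Tz)]×100 = 50.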

A498 = experiment: Growth inhibition of human A498 cells incubated for 48 hrs by sulforhodamine B assay; assay type: functional; conditions: A498, 48 h
Outline: (§2)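 Five-dose assay: five concentrations from 10-fold or ½-log serial dilutions. Cells are plated at 5,000–40,000 per well according to doubling time, grown 24 h, then exposed 48 h at 37 °C, 5% CO₂. Fixed with cold 50% TCA (final addition) for 60 min at 4 °C and stained with 0.4% SRB in 1% acetic acid. Bound dye is solubilized in 10 mM Tris base and read at 515 nm. GI₅₀ is where [(Ti−Tz)/(C−Tz)]×100 = 50, with a time-zero plate as Tz.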

[2] = Growth inhibition of human TK10 cells incubated for 48 hrs by sulforhodamine B assay; assay type: functional; conditions: TK-10, 48 h; outline: as §1
MDA-MB-231 [3] = experiment: Growth inhibition of human MDA-MB-231 cells assessed as cell growth at 10^-8 M incubated for 48 hrs by sulforhodamine B assay; assay type: functional; conditions: MDA-MB-231, 48 h, read-out: Activity
T47D = experiment: Growth inhibition of human T47D cells assessed as cell growth at 10^-8 M incubated for 48 hrs by sulforhodamine B assay; assay type: functional; conditions: read-out: Activity
K562 = experiment: Growth inhibition of human K562 cells assessed as cell growth at 10^-7 M incubated for 48 hrs by sulforhodamine B assay; assay type: functional; conditions: K562, 48 h, read-out: Activity
[4] = Growth inhibition of human SW620 cells assessed as cell growth at 10^-7 M incubated for 48 hrs by sulforhodamine B assay; assay type: functional; conditions: SW-620, 48 h, read-out: Activity
[5] = Growth inhibition of human OVCAR5 cells assessed as cell growth at 10^-4 M incubated for 48 hrs by sulforhodamine B assay; assay type: functional; conditions: OVCAR-5, 48 h, read-out: Activity
[6] = Growth inhibition of human SKOV3 cells assessed as cell growth at 10^-4 M incubated for 48 hrs by sulforhodamine B assay; assay type: functional; conditions: SK-OV-3, 48 h, read-out: Activity
ACHN = experiment: Growth inhibition of human ACHN cells assessed as cell growth at 10 uM incubated for 48 hrs by sulforhodamine B assay; assay type: functional; conditions: read-out: Activity
Outline: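 One-dose screen at 10 µM final. Cells are plated at 5,000–40,000 per well according to doubling time and preincubated 24 h at 37 °C, 5% CO₂. Compound (DMSO stock diluted in medium with 50 µg/ml gentamicin) is then added for 48 h. Growth percent is read by sulforhodamine B staining, absorbance at 515 nm.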

MCF7 = experiment: Growth inhibition of human MCF7 cells assessed as cell growth at 10 uM incubated for 48 hrs by sulforhodamine B assay; assay type: functional; conditions: MCF7, 48 h, read-out: Activity
SR = experiment: Growth inhibition of human SR cells assessed as cell growth at 10^-8 M incubated for 48 hrs by sulforhodamine B assay; assay type: functional; conditions: read-out: Activity
[7] = Growth inhibition of human TK10 cells assessed as cell growth at 10^-7 M incubated for 48 hrs by sulforhodamine B assay; assay type: functional; conditions: TK-10, 48 h, read-out: Activity
MDA-MB-231 [8] = experiment: Growth inhibition of human MDA-MB-231 cells assessed as cell growth at 10^-6 M incubated for 48 hrs by sulforhodamine B assay; assay type: functional; conditions: MDA-MB-231, 48 h, read-out: Activity
[9] = Growth inhibition of human BT549 cells assessed as cell growth at 10^-6 M incubated for 48 hrs by sulforhodamine B assay; assay type: functional; conditions: BT-549, 48 h, read-out: Activity; outline: as §2
MDA-MB-468 [10] = experiment: Growth inhibition of human MDA-MB-468 cells assessed as cell growth at 10^-6 M incubated for 48 hrs by sulforhodamine B assay; assay type: functional; conditions: MDA-MB-468, 48 h, read-out: Activity
A549 = experiment: Growth inhibition of human A549/ATCC cells assessed as cell growth at 10^-5 M incubated for 48 hrs by sulforhodamine B assay; assay type: functional; conditions: A549, 48 h, read-out: Activity; outline: as §2
M14 = experiment: Growth inhibition of human M14 cells assessed as cell growth at 10^-5 M incubated for 48 hrs by sulforhodamine B assay; assay type: functional; conditions: M14, 48 h, read-out: Activity
[11] = Growth inhibition of human UACC62 cells assessed as cell growth at 10^-5 M incubated for 48 hrs by sulforhodamine B assay; assay type: functional; conditions: UACC-62, 48 h, read-out: Activity
[12] = Growth inhibition of human OVCAR3 cells assessed as cell growth at 10^-5 M incubated for 48 hrs by sulforhodamine B assay; assay type: functional; conditions: OVCAR-3, 48 h, read-out: Activity
NCI-H522 = experiment: Growth inhibition of human NCI-H522 cells assessed as cell growth at 10 uM incubated for 48 hrs by sulforhodamine B assay; assay type: functional; conditions: NCI-H522, 48 h, read-out: Activity
[13] = Growth inhibition of human HCT116 cells assessed as cell growth at 10 uM incubated for 48 hrs by sulforhodamine B assay; assay type: functional; conditions: HCT-116, 48 h, read-out: Activity
Outline: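 Primary screen at one dose (10 µM) across 60 human cancer cell lines. Readout was growth percent relative to untreated control and time-zero.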

MDA-MB-468 [14] = experiment: Growth inhibition of human MDA-MB-468 cells incubated for 48 hrs by sulforhodamine B assay; assay type: functional; conditions: MDA-MB-468, 48 h; outline: as §1
Albumin = Albumin (Bos taurus, UniProt P02769); experiment: Binding affinity to bovine serum albumin assessed as isoemissive point up to 20 uM by fluorescence spectroscopic analysis relative to control; assay type: ADME; conditions: cattle, isolated protein
Sequence of Albumin (P02769 whole entry): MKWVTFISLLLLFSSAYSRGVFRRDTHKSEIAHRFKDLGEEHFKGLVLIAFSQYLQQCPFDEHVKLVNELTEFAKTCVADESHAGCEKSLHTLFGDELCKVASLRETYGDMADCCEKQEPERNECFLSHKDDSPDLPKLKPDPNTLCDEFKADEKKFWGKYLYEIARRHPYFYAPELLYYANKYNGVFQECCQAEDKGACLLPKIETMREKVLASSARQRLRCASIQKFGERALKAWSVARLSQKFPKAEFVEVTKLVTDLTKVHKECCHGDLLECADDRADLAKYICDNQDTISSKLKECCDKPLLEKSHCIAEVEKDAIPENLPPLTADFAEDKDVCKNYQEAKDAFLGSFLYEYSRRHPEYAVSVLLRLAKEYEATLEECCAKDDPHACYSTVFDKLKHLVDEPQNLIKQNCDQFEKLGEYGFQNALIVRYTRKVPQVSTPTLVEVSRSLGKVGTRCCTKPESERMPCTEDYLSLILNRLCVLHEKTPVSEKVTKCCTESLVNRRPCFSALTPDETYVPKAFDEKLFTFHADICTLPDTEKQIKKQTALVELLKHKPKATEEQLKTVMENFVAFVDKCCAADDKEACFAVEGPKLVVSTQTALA
Outline: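 Fluorescence titration of 10 µM BSA in 0.1 M phosphate buffer pH 7.4 with compound at 0–20 µM, diluted from DMSO stocks. Excitation 280 nm, slit 10 nm, 1 cm quartz cell, 300 K. Changes in the 350 nm Trp emission, new bands near 370–373 nm and isoemissive points are read against BSA alone.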

[15] = read-out: LC50 (the source's name)
[16] = read-out: pLC50 (the source's name) (converted)

## Clc1ccc(-c2nc(Nc3ccc(-c4nc5ccccc5[nH]4)cc3)nc(N3CCOCC3)n2)cc1
[1]
  growth at 100 µM: -30%
SK-MEL-2; read-out: GI50
  GI50: 1.8 µM
SK-MEL-2; read-out: TGI
  TGI: 3.37 µM
SK-MEL-2; read-out: pGI50 (converted)
  GI50: 1.82 µM
SK-MEL-2; read-out: pTGI (converted)
  TGI: 3.39 µM
A498; read-out: GI50
  GI50: 1.69 µM
A498; read-out: TGI
  TGI: 3.29 µM
A498; read-out: pGI50 (converted)
  GI50: 1.7 µM
A498; read-out: pTGI (converted)
  TGI: 3.31 µM
[2]; read-out: GI50
  GI50: 1.96 µM
[2]; [15]
  CC50: 5.97 µM
[2]; read-out: TGI
  TGI: 3.42 µM
[2]; read-out: pGI50 (converted)
  GI50: 1.95 µM
[2]; [16]
  CC50: 6.03 µM
[2]; read-out: pTGI (converted)
  TGI: 3.39 µM
MDA-MB-231 [3]
  growth at 0.01 µM: 93%
T47D
  growth at 0.01 µM: 99%
K562
  growth at 0.1 µM: 92%
[4]
  growth at 0.1 µM: 95%
[5]
  growth at 100 µM: -16%
[6]
  growth at 100 µM: -50%
ACHN
  growth at 10 µM: -90.6%
MCF7
  growth at 10 µM: -73.8%
SR
  growth at 0.01 µM: 103%
[7]
  growth at 0.1 µM: 92%
MDA-MB-231 [8]
  growth at 1 µM: -55%
[9]
  growth at 1 µM: 86%
MDA-MB-468 [10]
  growth at 1 µM: 25%
A549
  growth at 10 µM: -81%
M14
  growth at 10 µM: -85%
[11]
  growth at 10 µM: -77%
[12]
  growth at 10 µM: -93%
NCI-H522
  growth at 10 µM: -73.9%
[13]
  growth at 10 µM: -85.5%
MDA-MB-468 [14]; read-out: GI50
  GI50: 0.516 µM
MDA-MB-468 [14]; read-out: TGI
  TGI: 1.82 µM
MDA-MB-468 [14]; read-out: pGI50 (converted)
  GI50: 0.513 µM
MDA-MB-468 [14]; read-out: pTGI (converted)
  TGI: 1.82 µM
Albumin
  Activity: 349 nm

## c1ccc2[nH]c(-c3ccc(Nc4nc(N5CCCCC5)nc(N5CCOCC5)n4)cc3)nc2c1
[1]
  growth at 100 µM: -46%
SK-MEL-2; read-out: GI50
  GI50: 2.34 µM
SK-MEL-2; [15]
  CC50: 25.8 µM
SK-MEL-2; read-out: TGI
  TGI: 5.36 µM
SK-MEL-2; read-out: pGI50 (converted)
  GI50: 2.34 µM
SK-MEL-2; [16]
  CC50: 25.7 µM
SK-MEL-2; read-out: pTGI (converted)
  TGI: 5.37 µM
A498; read-out: GI50
  GI50: 1.77 µM
A498; [15]
  CC50: 9.89 µM
A498; read-out: TGI
  TGI: 4.18 µM
A498; read-out: pGI50 (converted)
  GI50: 1.78 µM
A498; [16]
  CC50: 10 µM
A498; read-out: pTGI (converted)
  TGI: 4.17 µM
[2]; read-out: GI50
  GI50: 3.21 µM
[2]; [15]
  CC50: > 100 µM
[2]; read-out: TGI
  TGI: 9.26 µM
[2]; read-out: pGI50 (converted)
  GI50: 3.24 µM
[2]; [16]
  CC50: > 100 µM
[2]; read-out: pTGI (converted)
  TGI: 9.33 µM
MDA-MB-231 [3]
  growth at 0.01 µM: 99%
T47D
  growth at 0.01 µM: 93%
K562
  growth at 0.1 µM: 107%
[4]
  growth at 0.1 µM: 92%
[5]
  growth at 100 µM: -18%
[6]
  growth at 100 µM: -67%
ACHN
  growth at 10 µM: 22.9%
MCF7
  growth at 10 µM: 3.49%
SR
  growth at 0.01 µM: 95%
[7]
  growth at 0.1 µM: 93%
MDA-MB-231 [8]
  growth at 1 µM: 92%
[9]
  growth at 1 µM: 89%
MDA-MB-468 [10]
  growth at 1 µM: 106%
A549
  growth at 10 µM: 2%
M14
  growth at 10 µM: -45%
[11]
  growth at 10 µM: -53%
[12]
  growth at 10 µM: -25%
NCI-H522
  growth at 10 µM: 9.25%
[13]
  growth at 10 µM: 9.65%
MDA-MB-468 [14]; read-out: GI50
  GI50: 2.68 µM
MDA-MB-468 [14]; [15]
  CC50: > 100 µM
MDA-MB-468 [14]; read-out: TGI
  TGI: 6.51 µM
MDA-MB-468 [14]; read-out: pGI50 (converted)
  GI50: 2.69 µM
MDA-MB-468 [14]; [16]
  CC50: > 100 µM
MDA-MB-468 [14]; read-out: pTGI (converted)
  TGI: 6.46 µM
Albumin
  Activity: 350 nm

Reference: ChEMBL document CHEMBL3808334, “Synthesis and in vitro evaluation of novel triazine analogues as anticancer agents and their interaction studies with bovine serum albumin” (Eur J Med Chem, 2016)
